Tested on: HepG2
Test: Induction of LDLR mRNA expression in human HepG2 cells after 12 hrs by RT-PCR assay relative to untreated control
Type: functional
Procedure, shortened: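 HepG2 cells kept in RPMI-1640 with 10% FBS, moved 24 h before dosing to 10% LPDS, then at ~80% confluence to RPMI-1640 with 0.5% LPDS plus compound (5.0 µg/mL in table; concentrations as indicated in figure), 12 h, 37 °C. Total RNA reverse-transcribed, TaqMan real-time PCR, comparative CT method with GAPDH reference; fold of untreated cells (=1); mean of three experiments.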

| SMILES | fold change (FC) |
| --- | --- |
| COc1ccc2c(c1OC)C[N+]1(Cc3ccccc3)CCc3cc4c(cc3C1C2)OCO4.[Br-] (stereo not drawn) | 1.1 |
| CC[N+]12CCc3cc4c(cc3C1Cc1cc(OC)c(OC)cc1C2)OCO4.[Br-] (stereo not drawn) | 0.8 |
| CCC[N+]12CCc3cc4c(cc3C1Cc1cc(OC)c(OC)cc1C2)OCO4.[I-] (stereo not drawn) | 0.9 |
| CCOC(=O)C[N+]12CCc3cc4c(cc3C1Cc1cc(OC)c(OC)cc1C2)OCO4.[Br-] (stereo not drawn) | 1 |
| COc1cc2c(cc1OC)-c1cc3ccc(OC)c(OC)c3c[n+]1CC2.[I-] | 0.8 |
| COc1cc2c(cc1OC)CN1CCc3cc4c(cc3C1C2)OCO4 (stereo not drawn) | 1.3 |
| COc1cc2c(cc1OC)C[N+]1(C)CCc3cc4c(cc3C1C2)OCO4.[I-] (stereo not drawn) | 0.9 |
| CCC[N+]12CCc3cc4c(cc3C1Cc1ccc(OC)c(OC)c1C2)OCO4.[I-] (stereo not drawn) | 1.2 |

Reference: ChEMBL document CHEMBL1140862, “Berberine analogues as a novel class of the low-density-lipoprotein receptor up-regulators: synthesis, structure-activity relationships, and cholesterol-lowering efficacy” (J Med Chem, 2009)
